# The list is not random: actives were taken first. Their share in the collection is about 2.3%.
# TRPC4 inh – TRPC4 (mouse) channel inhibition | Q9QUQ5 | HEK293 TRPC4beta/mu-opioid, DAMGO-evoked Fluo4 calcium flux; stronger effect = lower value | B-score at 10 µM | 0.39% of 300,000 active | AID 2247;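 active = B-score over 3 SD under the library average, no early fluorescence shift, positive overall ratio signal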
# Target sequence (Q9QUQ5 whole entry, looked up): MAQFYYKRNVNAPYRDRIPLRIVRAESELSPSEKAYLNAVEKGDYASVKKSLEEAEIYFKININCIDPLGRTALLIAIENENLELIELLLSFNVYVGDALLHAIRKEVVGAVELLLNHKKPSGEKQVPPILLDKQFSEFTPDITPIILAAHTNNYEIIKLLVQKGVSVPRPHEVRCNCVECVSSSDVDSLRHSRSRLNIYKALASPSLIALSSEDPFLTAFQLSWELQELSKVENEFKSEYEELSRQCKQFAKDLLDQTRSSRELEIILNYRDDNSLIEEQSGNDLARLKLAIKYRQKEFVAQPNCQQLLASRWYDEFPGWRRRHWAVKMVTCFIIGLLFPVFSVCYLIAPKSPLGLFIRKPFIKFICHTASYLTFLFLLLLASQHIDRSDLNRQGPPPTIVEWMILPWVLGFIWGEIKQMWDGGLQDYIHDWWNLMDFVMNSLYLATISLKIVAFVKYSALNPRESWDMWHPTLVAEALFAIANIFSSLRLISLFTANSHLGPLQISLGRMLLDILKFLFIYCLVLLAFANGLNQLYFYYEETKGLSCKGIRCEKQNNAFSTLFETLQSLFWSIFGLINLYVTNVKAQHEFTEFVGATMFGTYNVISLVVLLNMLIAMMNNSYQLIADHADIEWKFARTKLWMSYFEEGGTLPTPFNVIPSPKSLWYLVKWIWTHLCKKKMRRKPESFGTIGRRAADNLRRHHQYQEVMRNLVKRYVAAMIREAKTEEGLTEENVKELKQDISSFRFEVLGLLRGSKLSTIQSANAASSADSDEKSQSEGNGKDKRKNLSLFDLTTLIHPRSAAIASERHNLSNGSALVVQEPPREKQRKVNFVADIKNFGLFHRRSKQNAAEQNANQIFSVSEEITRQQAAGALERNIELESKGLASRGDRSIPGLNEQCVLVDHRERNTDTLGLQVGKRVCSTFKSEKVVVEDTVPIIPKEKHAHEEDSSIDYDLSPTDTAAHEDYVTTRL
#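 Assay system: TRPC4beta/mu-opioid receptor HEK293 cell line; compound dosing: single concentration per test compound; detection: Fluo4 Ca2+ flux fluorescence; evaluation: per-well B score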
# TRPC4 act – opens the mouse TRPC4 cation channel; 0.49% of 310,000 active; HEK293 TRPC4beta/mu-opioid, Fluo4 calcium fluorescence; stronger effect = higher value; B-score at 10 µM; AID 2237; Q9QUQ5;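 active = B-score above 5 SD of library B-scores, and initial fluorescence ratio not above library mean plus 5 SD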;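 note: positive B-score marks a calcium rise read as TRPC4 activation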
#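 Material: HEK293 stable line with TRPC4beta plus mu-opioid receptor; technique: Fluo4 calcium-sensitive dye fluorescence, kinetic, 1 Hz baseline; timing: Fluo4 dye loading 45 min at room temperature, 110 s recording; controls: assay buffer as low control, maximal DAMGO as high control; read-out: integrated baseline-normalised fluorescence ratio, converted to per-well B score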
# TRPC6 act – activates the mouse TRPC6 cation channel | Q61143 | HEK293-TRPC6 membrane potential dye fluorescence; stronger effect = higher value | B-score at 10 µM | 0.13% of 310,000 active | AID 2550;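 active = B-score of the integrated fluorescence ratio above library mean plus 3 SD, and starting fluorescence ratio within library mean plus 5 SD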;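 note: higher score means more depolarization so channel activation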
# TRPC4 potent – allosteric potentiators of mouse TRPC4 channel; Q9QUQ5; B-score at 10 µM; HEK293 TRPC4beta/mu-opioid, DAMGO EC20, Fluo-4 Ca2+ flux; stronger effect = higher value; 0.42% of 310,000 active;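 active = B-score of calcium response area above 5 SD of library B-scores, with initial fluorescence ratio within 5 SD of library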
# TRPC6 inhibitor – blocks the mouse TRPC6 cation channel | 1.1% of 310,000 active | B-score at 10 µM | HEK293-TRPC6, membrane potential dye, ACh-evoked depolarization; stronger effect = lower value | Q61143;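 active = B-score under library mean minus 3 SD, initial fluorescence not abnormally high, positive integrated signal ratio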;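 note: B-score derived from integrated fluorescence ratio over the kinetic read; more negative B-score means stronger inhibition of depolarization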
# Hits are given with their value; – = inactive.
SMILES,TRPC4 inh,TRPC4 act,TRPC6 act,TRPC4 potent,TRPC6 inhibitor
CCOP(=O)(OCC)c1nc(-c2ccc(Cl)cc2Cl)oc1N1CCCCC1,–,–,–,19,–
COc1ccc(NC(=O)CN2CCC(n3c(C)nc4cc(F)ccc43)CC2)c(OC)c1,–,–,–,–,–
COc1c(C)cc(C(=O)C2CCCN(C(=O)c3cc(C4CC4)[nH]n3)C2)cc1C (stereo not given),–,–,–,–,–
CCn1c(NCc2c[nH]c3ccccc23)nc2ccccc21,-8,–,–,–,–
Cc1onc(-c2ccccc2)c1C(=O)NNC(=S)NC(=O)/C=C/c1ccccc1,-7,59,–,–,–
NC(=Nc1ccccc1)NC(=O)c1nc(Cl)c(N)nc1N,–,–,–,–,–
O=C(NCCc1ccccn1)C(F)(F)C(F)(F)C(F)(F)C(F)(F)C(F)(F)C(F)F,–,128,–,–,–
COc1cc(CNC2CCCCCCC2)cc(Br)c1OCC#N,–,–,–,–,–
Cc1ccc(C)n1-c1ncc(Br)cn1,–,–,–,21,–
CCOC(=O)C1(Cc2cccc(OC)c2)CCN(Cc2cccc(O)c2)CC1,-8,–,–,–,–
COc1cccc(-c2cc(C(=O)N3CC4(C)CC3CC(C)(C)C4)no2)c1 (stereo not given),–,–,–,–,–
CCn1cc[n+](C)c1P(c1ccccc1)c1ccccc1,-5,51,–,–,–
C=CS(=O)(=O)c1sc(Cl)c(N2CCOCC2)c1[N+](=O)[O-],-6,–,–,–,–
N=c1c(C(=O)NCCc2ccccc2)cc2c(=O)n3ccccc3nc2n1CC1CCCO1 (stereo not given),–,–,–,–,-5.06
COc1cccc(C(=O)Nc2cc(NC(=O)c3cccs3)ccc2C)c1OC,–,–,–,–,–
Cc1ccccc1Cn1ccc(NC(=O)c2cnn3cccnc23)n1,–,–,–,–,–
O=C(NCc1cccc(F)c1F)C1CCC(=O)N(C2CCCCCC2)C1 (stereo not given),–,–,–,–,–
O=C(c1sc2ccccc2c1Cl)N(Cc1ccccc1)C1CCS(=O)(=O)C1 (stereo not given),–,107,–,–,–
COc1ccc(Cn2nnnc2C(c2cc3cc(C)ccc3[nH]c2=O)N2CCN(C)CC2)cc1 (stereo not given),-7,–,–,–,–
CCCCN(CC)CCCNC(=O)C1c2ccccc2C(=O)N(C)C1c1cn(C)c2ccccc12 (stereo not given),–,80,–,–,–
COc1cc(/C=N/n2c(C)nc3ccccc3c2=O)cc(OC)c1O,–,–,–,–,–
COC(=O)CSc1ccsc1C(=O)O,–,–,–,–,–
O=C(COC(=O)c1ccc(S(=O)(=O)C(F)F)cc1)NC(=O)NC1CCCCC1,–,–,–,–,–
CC(NC(=O)CCSCc1ccccc1F)c1ccccc1 (stereo not given),–,–,–,–,–
CN(C)CCCN(C(=O)c1ccc(S(=O)(=O)N(C)C)cc1)c1nc2ccc(F)cc2s1,-5,49,–,–,–
SMILES,TRPC4 inh,TRPC4 act,TRPC6 act,TRPC4 potent,TRPC6 inhibitor
CCc1nc2ccccc2c(C(=O)Nc2ccc(C)cc2)c1C,–,–,–,–,–
Cc1[nH]nc(N)c1N=Nc1ccc(Br)cc1,–,–,–,–,-5.6
CCOC(=O)C1(Cc2cccc(OC)c2)CCN(CC2CC=CCC2)CC1 (stereo not given),-5,–,–,–,–
COc1ccc(C(c2nnnn2C(C)(C)C)N2CCN(c3nc4ccccc4s3)CC2)cc1 (stereo not given),–,–,–,–,–
CCN1C(=O)CSC1=NC12CC3CC(CC(C3)C1)C2,-5,–,–,–,–
CSCCNC(=O)c1ccc(OC2CCN(CCc3ccccc3)CC2)cc1,-6,–,–,–,–
CCOc1ccc(C(=O)NC2CC(=O)N(c3ccc4c(c3)OCCO4)C2)cc1 (stereo not given),–,–,–,–,–
COc1cc(/C=C2\SC(=S)N(NS(=O)(=O)c3ccc(C)cc3)C2=O)cc(OC)c1OC,-6,–,–,–,–
O=C(c1sc2ccccc2c1Cl)N(Cc1ccccc1Cl)C1CCS(=O)(=O)C1 (stereo not given),–,–,–,–,–
COc1cc2c(cc1OC)CN(S(=O)(=O)c1cccs1)CC2,–,–,–,–,–
CN1CCCN(Cc2cccc3ccccc23)CC1,–,–,–,23,–
Cc1ccc(NC(=O)CCCCCN2C(=O)[C@@H]3Cc4ccccc4CN3C2=O)c(C)c1,–,–,–,–,–
CCOC(=O)Cn1nc(C)c(NC(=O)c2ccc(Br)o2)c1C,–,–,–,–,–
Cn1cnc(S(=O)(=O)Nc2ccc(Cl)c(C(F)(F)F)c2)c1,–,–,–,–,–
COCCNC(=S)N1CCOCC1,–,–,–,–,–
CN(C)C(CNC(=O)c1cc2ccccc2oc1=O)c1ccccc1 (stereo not given),-6,87,–,–,–
COC(=O)c1ccccc1NC(=O)CN1CCCCC1,–,–,–,–,–
CN1CCN(c2ccc(NC(=O)c3ccc(-c4ccc(Br)cc4)o3)cc2)CC1,-7,48,–,–,–
CN1CCN(c2ccc(S(=O)(=O)N3CCCCC3)cc2NC(=O)c2ccc(C#N)cc2)CC1,–,–,–,11,–
CC1(C)CC(=O)C(C(C2=C(O)CC(C)(C)CC2=O)c2ccc(Cl)c([N+](=O)[O-])c2)C(=O)C1 (stereo not given),–,46,–,–,–
CCN(CC)CCSc1nc2ccc(OC)cc2[nH]1,–,124,–,–,–
CCOC(=O)N1CCN(C(=O)c2cc3cc(F)ccc3[nH]2)CC1,–,–,–,–,–
CC(=O)Nc1cccc(NC(=O)CSc2nnc3ccc(-c4cccnc4)nn23)c1,–,–,–,–,–
O=C(NCCc1ccc(Cl)cc1)c1cccc(NC2=NC3CS(=O)(=O)CC3S2)c1 (stereo not given),–,–,–,–,–
CCc1ccc2[nH]c(=O)c(C(c3nnnn3Cc3ccc(OC)cc3)N3CCOCC3)cc2c1 (stereo not given),–,–,–,–,–
SMILES,TRPC4 inh,TRPC4 act,TRPC6 act,TRPC4 potent,TRPC6 inhibitor
O=C(NCc1ccccc1)C1=C[C@H](c2ccccc2)C[C@H](OCc2ccc(CO)cc2)O1,–,176,–,–,–
O=C(NC(=S)NNC(=O)c1ccccc1[N+](=O)[O-])c1ccc(Br)cc1,–,142,–,–,–
CN1CCN(C2Cc3ccc(F)cc3Sc3cc(F)c(Cl)cc32)CC1 (stereo not given),–,–,–,–,–
O=C(Cc1nc2ccccc2[nH]1)c1ccc(Br)cc1,–,72,–,–,–
COCCn1c(SCC(=O)c2ccccc2)nc2ccccc2c1=O,-7,–,–,–,–
COC(=O)c1c(NC(=O)CN2CCN(Cc3ccc4c(c3)OCO4)CC2)sc(C)c1C,–,–,–,–,–
COc1ccc(NC(C#N)c2ccccc2OCc2ccccc2)cc1 (stereo not given),–,–,–,10,–
Cc1ccc(-c2c(NCCc3ccccc3)c(=O)c2=O)cc1,–,–,–,–,–

# Screens as filed in PubChem.
